Test results: ChEMBL document CHEMBL1139003, “Novel endotoxin-sequestering compounds with terephthalaldehyde-bis-guanylhydrazone scaffolds” (Bioorg Med Chem Lett, 2006)

Tests used:
[1] = test system: Lipopolysaccharide (LPS); experiment: Binding affinity to lipid A moiety of LPS present in Gram negative bacteria by fluorescent probe method; assay type: functional
Procedure, shortened: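 Homogeneous, automated fluorescence displacement assay run in aqueous buffer. A fluorescent probe is bound to LPS and test ligand displaces it. ED50 is the ligand concentration that displaces 50% of the bound probe and is taken as relative binding affinity.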

[2] = test system: J774.A1; experiment: Inhibition of LPS-induced production of nitric oxide in murine J774.A1 cells; assay type: functional, cell-based, Mus musculus
Procedure, shortened: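 Murine J774 cells grown in medium containing fetal bovine serum are stimulated with LPS. Nitric oxide production is read as nitrite. IC50 is the concentration giving 50% inhibition of NO.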

[3] = species on record: Mus musculus; experiment: Decrease in lethality in D-galactosamine-sensitized mice challenged with LPS at 200 ng/mouse; assay type: functional, organism-based
Procedure, shortened: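 Mice primed with D-galactosamine receive graded doses of test compound and are challenged with a supralethal LPS dose of 200 ng/mouse. The endpoint is lethality.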

[4] = species on record: Mus musculus; experiment: Decrease in lethality in D-galactosamine-sensitized mice challenged with LPS at 200 ng/mouse

Row | Molecule | ED50 [1] [µM] | IC50 ([2]; Mus musculus, J774.A1) [µM] | IC50 ([2]; j774.a1) [µM] | Activity [3] | Activity [4]
1 | CCCCCCOc1c(/C=N/N=C(N)N)ccc(/C=N/NC(=N)N)c1OCCCCCC | 13.2 | 4.67 |  |  | 
2 | N=C(N)N/N=C/c1ccc(/C=N/NC(=N)N)cc1 | 34.6 | 24.4 |  |  | 
3 | C=CCOc1c(/C=N/NC(=N)N)ccc(/C=N/NC(=N)N)c1OCC=C | 29.9 | 9.64 |  |  | 
4 | N=C(N)N/N=C/c1ccc(/C=N/NC(=N)N)c(O)c1O | 43.7 | 26.4 |  |  | 
5 | POLYMYXIN B [listing 1 of 2 here] | 1.67 |  |  |  | 
6 | CCCCOc1c(/C=N/N=C(N)N)ccc(/C=N/NC(=N)N)c1OCCCC | 9.44 | 4.15 |  |  | 
7 | CCCCCOc1c(/C=N/N=C(N)N)ccc(/C=N/N=C(N)N)c1OCCCCC | 7.82 | 3.54 |  |  | 
8 | CCCOc1c(/C=N/N=C(N)N)ccc(/C=N/N=C(N)N)c1OCCC | 12.7 | 8.38 |  |  | 
9 | POLYMYXIN B [listing 2 of 2 here] |  |  | 0.98 |  | 
10 | CCCCCCCCCCCCCCOc1c(/C=N/N=C(N)N)ccc(/C=N/N=C(N)N)c1OCCCCCCCCCCCCCC | > 500 | 14.9 |  |  | 
11 | COc1c(/C=N/N=C(N)N)ccc(/C=N/NC(=N)N)c1OC | 42.3 | 28 |  |  | 
12 | CCOc1c(/C=N/N=C(N)N)ccc(/C=N/N=C(N)N)c1OCC | 22.8 | 4.56 |  |  | 
13 | CCCCCCCCOc1c(/C=N/N=C(N)N)ccc(/C=N/N=C(N)N)c1OCCCCCCCC | 39.5 | 3.45 |  | Dose-dependent effect | Dose-dependent effect
